From ChEMBL document CHEMBL4308831, “Developing a Biased Unmatched Bivalent Ligand (BUmBL) Design Strategy to Target the GPCR Homodimer Allosteric Signaling (cAMP over β-Arrestin 2 Recruitment) Within the Melanocortin Receptors” (J Med Chem, 2018)
Activity calls are given as the source filed them. The rule behind the calls is not given here. Non-standard residues stand in square brackets, D forms with d. Residues, ends and D or L forms follow the SMILES beside them. d2Nal = N[C@H](Cc1ccc2ccccc2c1)C(=O)O

Tests used:
Melanocortin receptor 4 [1] = biological target: T1, Melanocortin receptor 4 (Homo sapiens, UniProt P32245); test: Agonist activity at human FLAG-tagged MC4R expressed in HEK293 cells assessed as induction of intracellular cAMP accumulation after 2 hrs by AlphaScreen assay; format: functional, cell-based
T1 sequence (P32245 whole entry): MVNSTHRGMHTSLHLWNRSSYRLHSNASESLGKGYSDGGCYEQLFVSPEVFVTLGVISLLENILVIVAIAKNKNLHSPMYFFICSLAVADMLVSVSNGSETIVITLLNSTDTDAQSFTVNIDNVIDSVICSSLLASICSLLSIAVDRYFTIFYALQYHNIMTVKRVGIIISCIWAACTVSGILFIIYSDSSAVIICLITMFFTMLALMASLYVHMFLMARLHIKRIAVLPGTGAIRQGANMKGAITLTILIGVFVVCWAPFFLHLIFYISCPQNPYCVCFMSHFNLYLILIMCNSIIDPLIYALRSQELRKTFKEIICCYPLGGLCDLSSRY

Melanocortin receptor 4 [2] = biological target: T1, Melanocortin receptor 4; test: Agonist activity at human FLAG-tagged MC4R expressed in HTLA cells assessed as induction of beta-arrestin recruitment at 10 uM after 18 hrs by Presto-tango assay relative to NDP-MSH; format: cell-based
In short: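 HTLA cells (HEK293 with tTA-luciferase reporter and β-arrestin2-TEV) transiently transfected by calcium phosphate with hMC4R PRESTO-Tango construct (4 µg/plate), held 15–24 h at 35 °C and 3% CO2, then plated at 20,000 cells/well in 1% dialyzed FBS. Ligands 10^-12 to 10^-5 M in HEPES/HBSS pH 7.4, 18 h at 37 °C; Bright-Glo luminescence. Duplicates, ≥3 experiments.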

Melanocortin receptor 4 [3] = biological target: T1, Melanocortin receptor 4; test: Selectivity ratio of EC50 for agonist activity at human FLAG-tagged MC4R expressed in HTLA cells assessed as induction of beta-arrestin recruitment to EC50 for agonist activity at human FLAG-tagged MC4R expressed in HEK293 cells assessed as induction of intracellular cAMP accumulation; format: functional, cell-based
Melanocortin receptor 4 [4] = biological target: T1, Melanocortin receptor 4; test: Agonist activity at human FLAG-tagged MC4R expressed in HEK293 cells assessed as induction of intracellular cAMP accumulation at 10 uM after 2 hrs by AlphaScreen assay relative to NDP-MSH; format: functional, cell-based
In short: (§1)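 Stable HEK293 lines (G418 selection) carrying the receptor in pcDNA3, detached with Versene and resuspended in HBSS stimulation buffer containing 0.5 mM IBMX, 5 mM HEPES, 0.1% BSA, pH 7.4, with anti-cAMP acceptor beads; 10,000 cells/well. Ligand 10^-13 to 10^-4 M final, 2 h at room temperature in the dark, then donor beads in lysis buffer for 2 h. Duplicates, ≥3 experiments; curves normalized and flipped relative to controls.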

Melanocortin receptor 4 [5] = biological target: T1, Melanocortin receptor 4; test: Antagonist activity at human FLAG-tagged MC4R expressed in HEK293 cells assessed as reduction in NDP-MSH-induced intracellular cAMP accumulation after 2 hrs by AlphaScreen assay; format: functional, cell-based; settings: read-out: pA2 (converted)
In short: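 Stable hMC4R-Flag HEK293 cells in IBMX-containing HBSS stimulation buffer with AlphaScreen cAMP beads, 10,000 cells/well, stimulated 2 h at room temperature. Antagonist ligands tested dose-dependently against NDP-MSH stimulation; pA2 from Schild regression. Duplicate points, at least three independent experiments.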

[6] = biological target: Melanocortin receptor 4 (Mus musculus) (UniProt P56450); test: Agonist activity at mouse MC4R expressed in HEK293 cells assessed as induction of intracellular cAMP accumulation after 2 hrs by AlphaScreen assay; format: functional, cell-based; in short: as §1
Chain of Melanocortin receptor 4 (Mus musculus) (P56450 whole entry): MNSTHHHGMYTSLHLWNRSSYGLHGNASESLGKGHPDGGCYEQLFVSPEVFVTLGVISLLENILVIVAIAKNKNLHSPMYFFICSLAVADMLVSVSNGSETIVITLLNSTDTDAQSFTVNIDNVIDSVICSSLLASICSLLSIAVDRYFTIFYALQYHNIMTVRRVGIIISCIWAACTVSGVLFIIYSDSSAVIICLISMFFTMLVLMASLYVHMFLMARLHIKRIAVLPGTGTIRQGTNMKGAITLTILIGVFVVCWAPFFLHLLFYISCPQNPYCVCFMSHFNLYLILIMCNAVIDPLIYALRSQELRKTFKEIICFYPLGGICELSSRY

[7] = biological target: Melanocortin receptor 4 (Mus musculus) (UniProt P56450); test: Decrease in protein-protein interaction of mouse Nano-Luc-tagged MC4R/mouse Halo-tagged MC4R homodimer expressed in HEK293 cells up to 10 mins by BRET assay; format: cell-based
[8] = biological target: Melanocortin receptor 4 (Mus musculus) (UniProt P56450); test: Effect on protein-protein interaction of mouse Nano-Luc-tagged MC4R/mouse Halo-tagged MC4R homodimer expressed in HEK293 cells at 10^-9 to 10^-5 M up to 10 mins by BRET assay; format: cell-based

Compound | Activity (Melanocortin receptor 4 [2]) | Ratio EC50 (Melanocortin receptor 4 [3]) | Activity (Melanocortin receptor 4 [4]) | Kb (Melanocortin receptor 4 [5]) | Activity [6] | further results
CC(=O)N[C@@H](Cc1cnc[nH]1)C(=O)N[C@H](Cc1ccc2ccccc2c1)C(=O)N[C@@H](CCCNC(=N)N)C(=O)N[C@@H](Cc1c[nH]c2ccccc12)C(=O)NCCCOCCOCCOCCCNC(=O)COCC(=O)NCCCOCCOCCOCCCNC(=O)COCC(=O)N[C@@H](Cc1cnc[nH]1)C(=O)N[C@H](Cc1ccccc1)C(=O)N[C@@H](CCCNC(=N)N)C(=O)N[C@@H](Cc1c[nH]c2ccccc12)C(N)=O | 25% | 3000 | – | – | – | EC50 (Melanocortin receptor 4 [1]): 5.9 nM
CC(=O)N[C@@H](Cc1cnc[nH]1)C(=O)N[C@H](Cc1ccc2ccccc2c1)C(=O)N[C@@H](CCCNC(=N)N)C(=O)N[C@@H](Cc1c[nH]c2ccccc12)C(=O)N1CCC[C@H]1C(=O)NCC(=O)N1CCC[C@H]1C(=O)NCC(=O)N1CCC[C@H]1C(=O)NCC(=O)N1CCC[C@H]1C(=O)NCC(=O)N1CCC[C@H]1C(=O)NCC(=O)N1CCC[C@H]1C(=O)NCC(N)=O (Ac-H[d2Nal]RWPGPGPGPGPGPG-NH2) | 30% | – | 55% | 52.5 nM | – | –
CC(=O)N[C@@H](Cc1cnc[nH]1)C(=O)N[C@H](Cc1ccc2ccccc2c1)C(=O)N[C@@H](CCCNC(=N)N)C(=O)N[C@@H](Cc1c[nH]c2ccccc12)C(=O)NCCCOCCOCCOCCCNC(=O)COCC(=O)N[C@@H](Cc1cnc[nH]1)C(=O)N[C@H](Cc1ccccc1)C(=O)N[C@@H](CCCNC(=N)N)C(=O)N[C@@H](Cc1c[nH]c2ccccc12)C(N)=O | 20% | 3000 | – | – | – | –
CC(=O)N[C@@H](Cc1cnc[nH]1)C(=O)N[C@H](Cc1ccccc1)C(=O)N[C@@H](CCCNC(=N)N)C(=O)N[C@@H](Cc1c[nH]c2ccccc12)C(N)=O | – | – | – | – | Active | Activity [7]: Dose-dependent effect
CC(=O)N[C@@H](Cc1cnc[nH]1)C(=O)N[C@H](Cc1ccc2ccccc2c1)C(=O)N[C@@H](CCCNC(=N)N)C(=O)N[C@@H](Cc1c[nH]c2ccccc12)C(=O)NCCCOCCOCCOCCCNC(=O)COCC(=O)N[C@@H](Cc1cnc[nH]1)C(=O)N[C@H](Cc1ccc2ccccc2c1)C(=O)N[C@@H](CCCNC(=N)N)C(=O)N[C@@H](Cc1c[nH]c2ccccc12)C(N)=O | 10% | – | 70% | 15.8 nM | inactive | Activity [8]: inactive
N=C(N)NCCC[C@H](NC(=O)[C@@H](Cc1ccc2ccccc2c1)NC(=O)[C@H](Cc1cnc[nH]1)NC(=O)COCC(=O)NCCCOCCOCCOCCCN)C(=O)N[C@@H](Cc1c[nH]c2ccccc12)C(N)=O | 20% | – | 50% | 13.5 nM | – | –
CC(=O)N[C@@H](Cc1c[nH]cn1)C(=O)N[C@H](Cc1ccc2ccccc2c1)C(=O)N[C@@H](CCCN=C(N)N)C(=O)N[C@@H](Cc1c[nH]c2ccccc12)C(N)=O | 30% | – | 50% | – | inactive | Activity [8]: inactive
CC(=O)N[C@@H](Cc1cnc[nH]1)C(=O)N[C@H](Cc1ccccc1)C(=O)N[C@@H](CCCNC(=N)N)C(=O)N[C@@H](Cc1c[nH]c2ccccc12)C(=O)NCCCOCCOCCOCCCNC(=O)COCC(=O)N[C@@H](Cc1cnc[nH]1)C(=O)N[C@H](Cc1ccc2ccccc2c1)C(=O)N[C@@H](CCCNC(=N)N)C(=O)N[C@@H](Cc1c[nH]c2ccccc12)C(N)=O | 45% | 3000 | – | – | Active | –
CC(=O)N[C@@H](Cc1cnc[nH]1)C(=O)N[C@H](Cc1ccc2ccccc2c1)C(=O)N[C@@H](CCCNC(=N)N)C(=O)N[C@@H](Cc1c[nH]c2ccccc12)C(=O)NCCCOCCOCCOCCCNC(=O)COCC(N)=O | 15% | – | 55% | 7.59 nM | – | –
CC(=O)N[C@@H](Cc1cnc[nH]1)C(=O)N[C@H](Cc1ccccc1)C(=O)N[C@@H](CCCNC(=N)N)C(=O)N[C@@H](Cc1c[nH]c2ccccc12)C(=O)NCCCOCCOCCOCCCNC(=O)COCC(=O)N[C@@H](Cc1cnc[nH]1)C(=O)N[C@H](Cc1ccccc1)C(=O)N[C@@H](CCCNC(=N)N)C(=O)N[C@@H](Cc1c[nH]c2ccccc12)C(N)=O | – | – | – | – | Active | Activity [7]: Dose-dependent effect
CC(=O)N[C@@H](Cc1cnc[nH]1)C(=O)N[C@H](Cc1ccc2ccccc2c1)C(=O)N[C@@H](CCCNC(=N)N)C(=O)N[C@@H](Cc1c[nH]c2ccccc12)C(=O)N1CCC[C@H]1C(=O)NCC(=O)N1CCC[C@H]1C(=O)NCC(=O)N1CCC[C@H]1C(=O)NCC(=O)N1CCC[C@H]1C(=O)NCC(=O)N1CCC[C@H]1C(=O)NCC(=O)N1CCC[C@H]1C(=O)NCC(=O)N[C@@H](Cc1cnc[nH]1)C(=O)N[C@H](Cc1ccccc1)C(=O)N[C@@H](CCCNC(=N)N)C(=O)N[C@@H](Cc1c[nH]c2ccccc12)C(N)=O | 55% | 3000 | – | – | – | –
CC(=O)N[C@@H](Cc1cnc[nH]1)C(=O)N[C@H](Cc1ccc2ccccc2c1)C(=O)N[C@@H](CCCNC(=N)N)C(=O)N[C@@H](Cc1c[nH]c2ccccc12)C(N)=O | – | – | – | 15.1 nM | – | –
